# Test results from ChEMBL document CHEMBL3877272, “Synthesis and anti-mitotic activity of 6,7-dihydro-4H-isothiazolo[4,5-b]pyridin-5-ones: In vivo and cell-based studies” (Eur J Med Chem, 2017).
# Activity calls are given as the source filed them.
# Legend:
# Paracentrotus lividus [1] = test: Antimitotic activity in sea urchin embryo assessed as cleavage alteration exposed 8 to 15 mins after fertilization 45 to 55 mins before first mitotic cycle completion measured at 2.5 to 5.5 hrs post dose; assay type: functional
# Method in brief: (§1)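 Paracentrotus lividus eggs, fertilized in filtered seawater, cultured as monolayer (up to 2000 embryos/mL) at room temperature. Exposed 8–15 min post-fertilization to 2-fold decreasing concentrations (DMSO stock diluted in EtOH; final DMSO ≤0.05%, EtOH ≤1%). Cleavage alteration scored at 8-cell, arrest at early blastula stage (2.5–5.5 h). Effective threshold concentration reported; duplicate measurements.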
# Paracentrotus lividus [2] = test: Antimitotic activity in sea urchin embryo assessed as cleavage arrest exposed 8 to 15 mins after fertilization 45 to 55 mins before first mitotic cycle completion measured at 2.5 to 5.5 hrs post dose; assay type: functional; method in brief: as §1
# Paracentrotus lividus [3] = test: Antimitotic activity in sea urchin free-swimming blastulae assessed as microtubule destabilization by measuring embryo spinning exposed 8 to 10 hrs after fertilization measured after 15 mins to 20 hrs; assay type: functional, Blastula
# Method in brief: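 Free-swimming P. lividus blastulae just after hatching (8–10 h post-fertilization) from same culture, exposed in seawater to 2-fold decreasing concentrations (DMSO stock diluted in EtOH). Settling to well bottom with rapid spinning around animal-vegetal axis scored by light microscopy over 15 min–20 h. Effective threshold concentration; duplicate measurements.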
# Paracentrotus lividus [4] = test: In vivo microtubule destabilizing activity in sea urchin embryo assessed as tuberculate egg formation exposed 8 to 15 mins after fertilization 45 to 55 mins before first mitotic cycle completion measured at 2.5 to 5.5 hrs post dose; assay type: functional
# Method in brief: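 Paracentrotus lividus eggs from KCl-induced spawning, fertilized and cultured in filtered seawater at room temperature, up to 2000 embryos/mL. Compounds came from 10 mM DMSO stocks diluted 10-fold in 96% EtOH; tolerated solvent limits were 0.05% DMSO and 1% EtOH. Eggs were exposed to 2-fold decreasing concentrations and scored by light microscopy. The result is the effective threshold concentration, measured in duplicate.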
# [5] = Antiproliferative activity against human NCI60 cells at 10 uM after 48 hrs by SRB assay relative to control; assay type: functional; conditions: NCI60, 48 h, read-out: GI
# [6] = Antiproliferative activity against human NCI60 cells measured after 48 hrs by SRB assay; assay type: functional; conditions: NCI60, 48 h
# [7] = Antiproliferative activity against human OVCAR8 cells measured after 3 to 4 days by Celltiter-Glo luminescent cell viability assay; assay type: functional; conditions: OVCAR-8
# [8] = Antiproliferative activity against human NCI/ADR-RES cells measured after 3 to 4 days by Celltiter-Glo luminescent cell viability assay; assay type: functional
# [9] = Antiproliferative activity against human Caov3 cells measured after 96 hrs by Celltiter-Glo assay; assay type: functional, cell-based; conditions: Caov-3, 96 h
# Method in brief: (§2)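 Cells plated 24 h, then treated 96 h with 0.1% DMSO or concentrations […]; growth by CellTiter-Glo luminescence, normalized to DMSO control; IC50 from dose–response curves by logistic nonlinear regression; mean of three independent experiments.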
# [10] = Antiproliferative activity against human TOV112D cells measured after 96 hrs by Celltiter-Glo assay; assay type: functional, cell-based; method in brief: as §2
# [11] = Antiproliferative activity against human MDA-MB-231 cells measured after 96 hrs by Celltiter-Glo assay; assay type: functional, cell-based; conditions: MDA-MB-231, 96 h; method in brief: as §2
# [12] = Antiproliferative activity against human MDA-MB-468 cells measured after 48 hrs by SRB assay; assay type: functional, cell-based; conditions: MDA-MB-468, 48 h
# [13] = Antiproliferative activity against human MDA-MB-435 cells measured after 96 hrs by Celltiter-Glo assay; assay type: functional, cell-based; conditions: MDA-MB-435, 96 h; method in brief: as §2
# [14] = Antiproliferative activity against human MDA-MB-435 cells measured after 48 hrs by SRB assay; assay type: functional, cell-based; conditions: MDA-MB-435, 48 h
# [15] = Antiproliferative activity against human MDA-MB-DYT2 cells measured after 96 hrs by Celltiter-Glo assay; assay type: functional, cell-based; method in brief: as §2
# [16] = Solubility in seawater assessed as micro-crystal formation at 4 uM by light microscopy; assay type: physicochemical
# Method in brief: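 Compound from 10 mM DMSO stock diluted 10-fold in 96% EtOH, added to seawater with sea urchin embryos; microcrystal formation checked by light microscopy.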
# [17] = Antiproliferative activity against human MDA-MB-468 cells measured after 96 hrs by Celltiter-Glo assay; assay type: functional, cell-based; conditions: MDA-MB-468, 96 h; method in brief: as §2
# [18] = Antiproliferative activity against human NCI-H1975 cells measured after 96 hrs by Celltiter-Glo assay; assay type: functional, cell-based; conditions: NCI-H1975, 96 h; method in brief: as §2
# Paracentrotus lividus [19] = test: Antimitotic activity in early pluteus stage of sea urchin embryo assessed as growth inhibition of skeletal spicules at 1 uM; assay type: functional, tissue-based; conditions: Spicule
# Method in brief: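 P. lividus embryos (gametes by intracoelomic 0.5 M KCl, fertilized in filtered seawater, room temperature, paddle agitation 60 rpm); compound from 10 mM DMSO stock diluted 10-fold in 96% EtOH; growth of skeletal spicules scored by light microscopy at early pluteus stage.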
SMILES,EC (Paracentrotus lividus [1]),EC (Paracentrotus lividus [2]),EC (Paracentrotus lividus [3]),inhibition of growth at 10 µM [5],further results
COc1cc(C2CC(=O)Nc3c(-c4cccc(F)c4)nsc32)c(OC)c2c1OCO2 (centres undefined),>4 µM,>4 µM,>4 µM,,
COc1cccc(C2CC(=O)Nc3c(-c4ccc(F)cc4)nsc32)c1 (centres undefined),1 µM,4 µM,>4 µM,15.1%,Activity (Paracentrotus lividus [4]): Active
COc1ccc(C2CC(=O)Nc3c(-c4cccc(F)c4)nsc32)cc1 (centres undefined),2 µM,>4 µM,>4 µM,5.3%,
O=C1CC(c2ccsc2)c2snc(-c3ccc(Cl)cc3)c2N1 (centres undefined),0.01 µM,0.1 µM,0.2 µM,,GI50 [6]: 1510 nM; GI50 [7]: 3010 nM; GI50 [8]: 364 nM; IC50 [9]: 1080 nM; IC50 [10]: 1150 nM; IC50 [11]: 1630 nM; IC50 [12]: 291 nM; IC50 [13]: 628 nM; IC50 [14]: 260 nM; IC50 [15]: > 2000 nM
COc1cc(C2CC(=O)Nc3c(-c4cccc(F)c4)nsc32)cc2c1OCO2 (centres undefined),4 µM,>4 µM,>4 µM,4.4%,
O=C1CC(c2ccsc2)c2snc(-c3ccc(F)cc3)c2N1 (centres undefined),0.05 µM,0.2 µM,4 µM,,
O=C1CC(c2ccc(Cl)cc2)c2snc(-c3cccc(F)c3)c2N1 (centres undefined),>4 µM,>4 µM,>4 µM,16.5%,solubility [16]: Insoluble
O=C1CC(c2cccc(F)c2)c2snc(-c3cccc(F)c3)c2N1 (centres undefined),1 µM,>4 µM,>4 µM,6.4%,
COc1ccc(-c2nsc3c2NC(=O)CC3c2ccc3c(c2)OCCO3)cc1 (centres undefined),0.01 µM,0.05 µM,0.5 µM,,GI50 [6]: 933 nM; GI50 [7]: 1410 nM; GI50 [8]: 367 nM; IC50 [9]: 833 nM; IC50 [10]: 659 nM; IC50 [11]: 1710 nM; IC50 [17]: 451 nM; IC50 [12]: 328 nM; IC50 [13]: 349 nM; IC50 [14]: 247 nM; IC50 [18]: 1240 nM; IC50 [15]: 1360 nM
O=C1CC(c2ccc3c(c2)OCO3)c2snc(-c3cccc(F)c3)c2N1 (centres undefined),1 µM,4 µM,>4 µM,5.2%,
COc1ccc(-c2nsc3c2NC(=O)CC3c2cccc(Cl)c2)cc1OC (centres undefined),2 µM,>4 µM,>4 µM,14%,
COc1ccc(-c2nsc3c2NC(=O)CC3c2cc(OC)c(O)c(O)c2OC)cc1 (centres undefined),1 µM,2 µM,>5 µM,,
COc1ccc(/C=C\c2cc(OC)c(OC)c(OC)c2)cc1OP(=O)([O-])[O-].[Na+].[Na+] [FOSBRETABULIN DISODIUM],0.005 µM,0.01 µM,0.05 µM,,GI50 [6]: 1.7 nM; IC50 [9]: 13.1 nM; IC50 [10]: 30.9 nM; IC50 [11]: 173 nM; IC50 [13]: 8.75 nM; IC50 [15]: 60 nM
O=C1CC(c2cccc(Cl)c2)c2snc(-c3cccc(F)c3)c2N1 (centres undefined),1 µM,4 µM,>4 µM,,
O=C1CC(c2ccsc2)c2snc(-c3cccc(F)c3)c2N1 (centres undefined),0.05 µM,0.5 µM,2 µM,7.8%,
COc1ccc(-c2nsc3c2NC(=O)CC3c2ccc(F)cc2)cc1 (centres undefined),0.01 µM,0.05 µM,0.1 µM,,GI50 [6]: 3020 nM; GI50 [7]: 4010 nM; GI50 [8]: 2110 nM; IC50 [9]: > 2000 nM; IC50 [10]: > 2000 nM; IC50 [11]: > 2000 nM; IC50 [17]: 1850 nM; IC50 [12]: 2350 nM; IC50 [13]: 1820 nM; IC50 [14]: 440 nM; IC50 [18]: > 2000 nM; IC50 [15]: > 2000 nM
COc1ccc(-c2nsc3c2NC(=O)CC3c2ccc(Cl)cc2)cc1 (centres undefined),0.1 µM,0.2 µM,1 µM,15.7%,

SMILES,EC (Paracentrotus lividus [1]),EC (Paracentrotus lividus [2]),EC (Paracentrotus lividus [3]),inhibition of growth at 10 µM [5],further results
COc1ccc(-c2nsc3c2NC(=O)CC3c2cccc(F)c2)cc1 (centres undefined),0.01 µM,0.05 µM,0.2 µM,,GI50 [6]: 4900 nM; GI50 [7]: 7540 nM; GI50 [8]: 2960 nM; IC50 [9]: > 2000 nM; IC50 [10]: > 2000 nM; IC50 [11]: > 2000 nM; IC50 [17]: 1410 nM; IC50 [12]: 1940 nM; IC50 [13]: 1410 nM; IC50 [14]: 827 nM; IC50 [18]: > 2000 nM; IC50 [15]: > 2000 nM
COc1cc(C2CC(=O)Nc3c(-c4ccccc4)nsc32)c(OC)c2c1OCO2 (centres undefined),>4 µM,>4 µM,>4 µM,,
COc1ccc(C2CC(=O)Nc3c(-c4ccc(F)cc4)nsc32)cc1 (centres undefined),2 µM,>4 µM,>4 µM,6.2%,
COc1cc(C2CC(=O)Nc3c(-c4ccccc4)nsc32)cc2c1OCO2 (centres undefined),4 µM,>4 µM,>4 µM,4.6%,
COc1cccc(C2CC(=O)Nc3c(-c4cccc(F)c4)nsc32)c1 (centres undefined),0.5 µM,1 to 4 µM,>4 µM,9.4%,solubility [16]: Insoluble
COc1cc(C2CC(=O)Nc3c(-c4ccc(F)cc4)nsc32)c(OC)c2c1OCO2 (centres undefined),>4 µM,>4 µM,>4 µM,,Activity (Paracentrotus lividus [19]): Active
COc1ccc(-c2nsc3c2NC(=O)CC3c2cc3c(c(OC)c2OC)OCO3)cc1 (centres undefined),0.2 µM,2 µM,>5 µM,26.9%,Activity (Paracentrotus lividus [4]): Active
COc1ccc(-c2nsc3c2NC(=O)CC3c2cc(OC)c3c(c2OC)OCO3)cc1 (centres undefined),0.05 µM,0.2 µM,1 µM,,
O=C1CC(c2ccc(F)cc2)c2snc(-c3ccc(F)cc3)c2N1 (centres undefined),1 µM,4 µM,>4 µM,4.2%,solubility [16]: Insoluble
O=C1CC(c2cccc(Cl)c2)c2snc(-c3ccc(F)cc3)c2N1 (centres undefined),1 µM,4 µM,>4 µM,15.6%,
COc1cc(C2CC(=O)Nc3c(-c4ccccc4)nsc32)c(OC)c(O)c1O (centres undefined),>4 µM,>4 µM,>4 µM,,
O=C1CC(c2ccc(F)cc2)c2snc(-c3cccc(F)c3)c2N1 (centres undefined),1 µM,4 µM,>4 µM,,Activity (Paracentrotus lividus [4]): Active
COc1cc(C2CC(=O)Nc3c(-c4ccc(Cl)cc4)nsc32)cc2c1OCO2 (centres undefined),2 µM,>4 µM,>4 µM,17.8%,solubility [16]: Insoluble
COc1cc(C2CC(=O)Nc3c(-c4ccc(Cl)cc4)nsc32)c(OC)c2c1OCO2 (centres undefined),>4 µM,>4 µM,>4 µM,7.66%,
O=C1CC(c2ccc3c(c2)OCO3)c2snc(-c3ccc(F)cc3)c2N1 (centres undefined),1 µM,>4 µM,>4 µM,11.7%,
COc1ccc(-c2nsc3c2NC(=O)CC3c2cccc(Cl)c2)cc1 (centres undefined),0.01 µM,0.1 µM,0.1 µM,,GI50 [6]: 1740 nM; GI50 [7]: 2920 nM; GI50 [8]: 562 nM; IC50 [9]: 1300 nM; IC50 [10]: 1270 nM; IC50 [11]: 1620 nM; IC50 [17]: 752 nM; IC50 [12]: 174 nM; IC50 [13]: 792 nM; IC50 [14]: 749 nM; IC50 [18]: > 2000 nM; IC50 [15]: > 2000 nM
